# Assay results as given in ChEMBL document CHEMBL1136130, “Synthesis and biological evaluation of gambierol analogues” (Bioorg Med Chem Lett, 2003).
# Assay: Minimal lethal dose of compound expressed as toxicity against male mice (ddY strain) after intraperitoneal administration
# Settings: mouse, in vivo, ip
# Summary of the method: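 Male ddY mice (12–17 g) received single intraperitoneal injections of HPLC-purified samples suspended in 1% Tween 60 at a range of dose levels. Lethality and neurological signs were observed. The minimal lethal dose is reported in mg/kg.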
row,Structure (SMILES),Min lethal dose [mg/kg]
1,C=CC/C=C\C=C/[C@H]1O[C@H]2C[C@H]3O[C@H]4CC[C@H]5O[C@H]6C[C@@]7(C)O[C@@]8(C)[C@@H](O)C[C@H](CCCO)O[C@@H]8C[C@@H]7O[C@@H]6C[C@@H]5O[C@]4(C)C[C@]3(C)O[C@@H]2C=C[C@@H]1O,0.34
2,CC(=O)OC[C@H]1O[C@H]2C[C@H]3O[C@H]4CC[C@H]5O[C@H]6C[C@@]7(C)O[C@@]8(C)[C@@H](O)C[C@H](CCCO)O[C@@H]8C[C@@H]7O[C@@H]6C[C@@H]5O[C@]4(C)C[C@]3(C)O[C@@H]2CC[C@@H]1OC(C)=O,> 8.2
3,CCCCC/C=C\[C@H]1O[C@H]2C[C@H]3O[C@H]4CC[C@H]5O[C@H]6C[C@@]7(C)O[C@@]8(C)[C@@H](OCc9ccccc9)C[C@H](CCCOCc9ccccc9)O[C@@H]8C[C@@H]7O[C@@H]6C[C@@H]5O[C@]4(C)C[C@]3(C)O[C@@H]2CC[C@]1(C)O[Si](C)(C)C(C)(C)C,> 7.6
4,C=CC/C=C\C=C/[C@H]1O[C@H]2C[C@H]3O[C@H]4CC[C@H]5O[C@H]6C[C@@]7(C)O[C@@]8(C)[C@@H](O)C[C@H](CCCO)O[C@@H]8C[C@@H]7O[C@@H]6C[C@@H]5O[C@]4(C)C[C@]3(C)O[C@@H]2C=C[C@]1(C)O,0.05
5,C=CC/C=C\C=C/[C@H]1O[C@H]2C[C@H]3O[C@H]4CC[C@H]5O[C@H]6C[C@@]7(C)O[C@@]8(C)[C@@H](O)C[C@H](CCCO)O[C@@H]8C[C@@H]7O[C@@H]6C[C@@H]5O[C@]4(C)C[C@]3(C)O[C@@H]2CC[C@]1(C)O,7.9
6,C[C@@]12O[C@]3(C)C[C@@H]4O[C@@H]5CC[C@@H]6O[C@@H]7C[C@@H]8O[C@H](CO)[C@@H](O)CC[C@H]8O[C@@]7(C)C[C@@]6(C)O[C@H]5C[C@H]4O[C@H]3C[C@H]1O[C@@H](CCCO)C[C@@H]2O,> 18.3
7,C=CC/C=C\C=C/[C@H]1O[C@H]2C[C@H]3O[C@H]4CC[C@H]5O[C@H]6C[C@@]7(C)O[C@@]8(C)[C@@H](O)C[C@H](CCCO)O[C@@H]8C[C@@H]7O[C@@H]6C[C@@H]5O[C@]4(C)C[C@]3(C)O[C@@H]2CC[C@@H]1O,> 11.9
